Published values from different studies.
Compare with care: the assays were run in different laboratories.
Target: Mitogen-activated protein kinase 1 (MAPK1, Homo sapiens, UniProt P28482)

Cc1ccc(Nc2nccc(N(C)c3ccc4c(C)n(C)nc4c3)n2)cc1S(N)(=O)=O  inhibition (enzyme activity; inhibitor; 10 µM): -2%
O=C1Nc2ccc(Cl)cc2C1=Cc1cc(Cl)c(O)c(Cl)c1  remaining signal (cell-free assay; 0.5 µM): 84.3%
Cc1sc(C(=O)NC2COC2)cc1-n1cc(NC(=O)Nc2c(F)cccc2Cl)cn1  remaining activity (enzyme activity; inhibitor; 10 µM): 90.8%
CC(=O)N1CCC(c2ccc(C(=O)NC3=NCCN3)cc2C(F)(F)F)CC1  remaining binding (cell-free assay; competition with immobilised ligand; 1 µM): 100%
CSc1nc(C)c(-c2ccnc(Nc3ccc(N4CCOCC4)cc3)c2)[nH]1  inhibition (enzyme activity; inhibitor; 10 µM): 5.3%
CC1=C(C#N)C(c2ccc3c(c2)c(NC(=O)c2ccccc2C)nn3C)C(C#N)=C(C)N1  remaining binding (cell-free assay; competition with immobilised ligand; 1 µM): 80%
CCN(CC)CCNC(=O)c1c(C)[nH]c(/C=C2\C(=O)Nc3ccc(F)cc32)c1C  inhibition (enzyme activity; inhibitor; 10 µM): 1%
Nc1[nH]nc2nnc(-c3c(-c4ccccc4)nn4ccccc34)cc12  remaining signal (cell-free assay; 0.5 µM): 87.2%
CN(C)C1CCN(CC#Cc2nn(C3CCCC3)c3nc(NCc4ccccc4)ncc23)C1 (stereo not drawn)  inhibition (enzyme activity; inhibitor; FRET; 10 µM): 2%
Cc1cc(NC(=O)c2cccc3cc(-c4cccc5[nH]nc(N)c45)ccc23)ccc1F  activity vs control (enzyme activity; inhibitor; 0.1 µM): 100%
COc1cc2ncnc(Nc3ccc(Oc4ccccc4)c(C)c3C)c2cc1OC  inhibition (enzyme activity; inhibitor; 1 µM): -2%
Cc1ccc(NC(=O)c2ccc(C)c(C(F)(F)F)c2)cc1C#Cc1nn(C2CCC(O)CC2)c2ncnc(N)c12 (stereo not drawn)  remaining signal (cell-free assay; 10 µM): 108%
COc1cccc(-c2cc(=O)c3ccccc3o2)c1N  remaining signal (cell-free assay; 0.5 µM): 97.1%
Cc1ccc(-n2nc(C(C)(C)C)cc2NC(=O)Nc2ccc(OCCN3CCOCC3)c3ccccc23)cc1  inhibition (enzyme activity; inhibitor; 10 µM): -10%
CCN(CC)c1ccc(C2=NNC(=O)CC2C)cc1[N+](=O)[O-] (stereo not drawn)  remaining activity (enzyme activity; inhibitor; 10 µM): 100%
CCCOc1ccc(OC)c(F)c1C(=O)c1ccc(C(=O)N[C@@H]2CNC[C@H]2NC(=O)c2ccc3[nH]ncc3c2)cc1  remaining activity (enzyme activity; inhibitor; 10 µM): 86%
Nc1ncnc2occ(-c3ccc(NC(=O)Nc4cc(C(F)(F)F)ccc4F)cc3)c12  remaining signal (cell-free assay; inhibitor; 20 µM): 100%
CO[C@@H](C)c1c(Nc2ccc([C@@H](N(C)C(=O)C3CCS(=O)(=O)CC3)C(F)(F)F)cc2)cnc2cc(Cl)nn12  remaining binding (cell-free assay; competition with immobilised ligand; 1 µM): 100%
COc1cc(Nc2cnc(C#N)c(O[C@H](C)CN(C)C)n2)ncc1-c1cnn(C)c1  remaining activity (enzyme activity; inhibitor; radiometric; 1 µM): 101%
COc1cc2ncnc(Nc3ccc(F)c(Cl)c3)c2cc1OCCCN1CCOCC1  remaining signal (cell-free assay; 0.5 µM): 103%
COc1cc(Cl)c(C(=O)N[C@@H](CN[C@H]2CC[C@@H](N)CC2)Cc2ccc(C#N)cc2)cc1-c1ccc(CN[C@H](C)c2ccc(C)cc2)o1  remaining activity (enzyme activity; inhibitor; 1 µM): 92%
Cc1cnc(NC2CCOCC2)nc1-n1cnc(C(=O)NC(CN)c2cc(F)cc(Cl)c2)c1 (stereo not drawn)  remaining activity (enzyme activity; inhibitor; radiometric; 1 µM): 2%
FC(F)c1nc2ccccc2n1-c1nc(N2CCOCC2)nc(N2CCOCC2)n1  remaining activity (enzyme activity; inhibitor; 10 µM): 105%
CN([C@@H]1CCc2c(CC(=O)O)c3cc(S(C)(=O)=O)ccc3n2C1)S(=O)(=O)c1ccc(F)cc1  remaining binding (cell-free assay; competition with immobilised ligand; 1 µM): 77%
O=C1NC(=O)c2cc(Nc3ccc(F)cc3)c(Nc3ccc(F)cc3)cc21  remaining signal (cell-free assay; 0.5 µM): 121%
C[C@H](c1ccnc(Nc2nc3ccc(-c4cc(N(C)C)ncn4)cc3[nH]2)c1)N1CCN(C(=O)CC(F)(F)F)CC1  remaining binding (cell-free assay; competition with immobilised ligand; 0.1 µM): 78%
CC(C)(C)c1nc(-c2cccc(NS(=O)(=O)c3c(F)cccc3F)c2F)c(-c2ccnc(N)n2)s1  remaining activity (enzyme activity; inhibitor; radiometric; 1 µM): 88%
Cc1c(NC(=O)c2cc(C(N)=O)nc3cc(F)ccc23)c(C(F)(F)F)nn1Cc1ccc(C#N)cc1  remaining binding (cell-free assay; competition with immobilised ligand; 1 µM): 100%
Cn1c(=O)n(-c2ccc(C(C)(C)C#N)cc2)c2c3cc(-c4cnc5ccccc5c4)ccc3ncc21  remaining activity (enzyme activity; inhibitor; 10 µM): 114%
Cc1cc(-n2nc(Cc3cc(F)cc(C(F)(F)F)c3)nc2C)ccc1C(N)=O  remaining binding (cell-free assay; competition with immobilised ligand; 1 µM): 100%
CNC(=O)c1cc(Oc2ccc(NC(=O)Nc3ccc(Cl)c(C(F)(F)F)c3)cc2)ccn1  remaining signal (cell-free assay; 0.5 µM): 101%
CC(C)(C)C(=O)c1sc(NC2CCCCC2)nc1N  remaining activity (enzyme activity; inhibitor; 10 µM): 95%
C[C@H](c1ccc(F)cc1)N(Cc1cccc(C(=O)O)c1)C(=O)c1cnc2ccccc2c1  remaining binding (cell-free assay; competition with immobilised ligand; 1 µM): 99%
